Rows were chosen to be rich in hits. Some 3.2% of all compounds tested hit in one or more screens of this group.
Cneo AK release: Cryptococcus neoformans lysis via adenylate kinase release. C. neoformans lysis, adenylate kinase release luminescence, 4 h; normalised: neutral wells 0, clomiphene wells 100. lysis activity, % at 15 µM. 360,000 tested, 0.2% active;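 active = mean lysis activity across replicates of at least 80%, whatever share of replicates individually reach that level; inactive = mean lysis activity below 80%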
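Assay system: log-phase C. neoformans yeast / Quantity: yeast cell density of 5 × 10^6 cells/mL / Medium: fresh YPD growth medium / Compound: single dose / Timing: static 4 h at 37 °C with compound, 1 h detection / Measured by: adenylate kinase release luminescence / Read-out: lysis from increased AK signal / Benchmarks: Clomiphene as positive lysis control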
DENV2 CPE: DENV2-induced cell death inhibition. DENV2-infected cells, cytopathic effect rescue, plate reader. CPE inhibition, % at 9.99 µM. 350,000 tested, 1.7% active; in the data active = CPE inhibition above about 20%, passing the limit was not always enough; inconclusive = no clear call, values can overlap the other calls; tested in BHK-21 cells
AF4-AF9 inh: inhibitors of human MLL-AF4/AF9 interaction; 350,000 tested, 0.47% active; AlphaScreen, biotin-AF4 peptide binding to FLAG-AF9; inhibition, % at 10 µM;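 active = every replicate reaching a set inhibition limit, whatever the replicate mean, cut at about 25% in these data; inconclusive = mean inhibition reaches that limit but some replicates miss it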
Target sequence (P42568 whole entry, looked up): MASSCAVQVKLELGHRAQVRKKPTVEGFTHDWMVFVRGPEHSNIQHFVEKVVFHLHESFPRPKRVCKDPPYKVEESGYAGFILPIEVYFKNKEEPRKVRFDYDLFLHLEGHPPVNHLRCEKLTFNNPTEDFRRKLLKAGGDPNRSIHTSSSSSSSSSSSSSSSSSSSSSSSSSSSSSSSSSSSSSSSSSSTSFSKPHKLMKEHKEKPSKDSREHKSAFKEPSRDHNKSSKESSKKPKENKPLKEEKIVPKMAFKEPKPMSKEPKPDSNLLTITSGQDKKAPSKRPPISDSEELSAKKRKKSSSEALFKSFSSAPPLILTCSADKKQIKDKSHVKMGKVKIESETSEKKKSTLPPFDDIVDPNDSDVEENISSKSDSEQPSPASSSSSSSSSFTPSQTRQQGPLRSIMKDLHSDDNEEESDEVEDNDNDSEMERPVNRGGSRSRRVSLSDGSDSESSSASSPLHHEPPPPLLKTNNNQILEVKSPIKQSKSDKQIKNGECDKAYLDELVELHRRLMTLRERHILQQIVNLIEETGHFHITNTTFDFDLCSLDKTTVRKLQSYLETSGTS
Ecoli rRNA inh: inhibitors of bacterial rRNA selective over humanized ribosomes; GFP signal change (wild-type ribosome), % (no concentration beside the values); E. coli WT GFP vs humanized-ribosome RFP mutants, fluorescence, 24 h; hits give low values; DMSO median 0, no signal -100; AID 720706; 350,000 tested, 1.6% active;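 active = significant combined selectivity score with lowered wild-type GFP, culture density cut under 30%, mutant RFP and density less affected; inactive = any of these conditions unmet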
PfHsp90 set2: reduces growth (ATP signal) of yeast expressing P. falciparum Hsp90; S. cerevisiae expressing PfHsp90, BacTiter-Glo ATP, 48 h; yeast lacking PDR1 and PDR3 efflux regulators; inhibition, % at 9.4 µM; 310,000 tested, 0.32% active;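 active = every replicate shows inhibition above about 80%, whatever the replicate mean, limit read from the data; inconclusive = mean inhibition reaches the set limit but some replicate falls short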
S100A4 MyoIIA: blocks human S100A4 binding to myosin IIA peptide; P26447; S100A4/TAMRA-MyoIIA peptide fluorescence polarization; inhibition, % at 10.7 µM; 360,000 tested, 0.14% active; AID 652163;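 active = mean inhibition of at least 70% across replicates, with every replicate also reaching that level; inconclusive = mean inhibition reaches 70% but some replicates fall short; inactive = mean inhibition below 70%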
Target sequence (P26447 whole entry, looked up): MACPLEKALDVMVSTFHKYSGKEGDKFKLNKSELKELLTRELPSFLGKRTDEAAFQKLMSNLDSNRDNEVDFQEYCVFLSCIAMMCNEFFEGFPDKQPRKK
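Material: S100A4 monomer protein / Buffer or medium: 50 mM HEPES pH 7.2, 10 mM CaCl2, 100 mM KCl / Times: 5 min incubation before reading / Benchmarks: neutral control DMSO, positive control TFP / Reagent: labelled myosin peptide probe, 5 nM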
Hits are given with their value; n = inactive; u = inconclusive; x = not tested or not shown.

SMILES	Cneo AK release	DENV2 CPE	AF4-AF9 inh	Ecoli rRNA inh	PfHsp90 set2	S100A4 MyoIIA
COc1ccccc1-c1ccc2n(c1=O)C[C@H]1[C@H](CO)[C@@H](C(=O)NCc3ccccc3F)N[C@@H]21	n	n	n	n	x	n
C[C@@H]1CN([C@@H](C)CO)C(=O)c2cccc(NS(=O)(=O)c3ccccc3)c2O[C@H]1CN(C)Cc1ccncc1	n	n	n	n	x	n
COc1ccc(S(=O)(=O)Nc2ccc3c(c2)C(=O)N([C@@H](C)CO)C[C@H](C)[C@@H](CN(C)Cc2ccc4c(c2)OCO4)OCCCC[C@@H](C)O3)cc1	n	24.2	n	n	x	n
CCOC(=O)C1=C(C)Nc2ccccc2N=C1NC(=O)c1cccc(S(=O)(=O)N(C)C)c1	n	x	x	n	n	n
Cc1ccc(S(=O)(=O)N[C@H]2CC[C@@H](CCNC(=O)C3CCOCC3)O[C@H]2CO)cc1	n	22.1	n	n	x	n
C[C@@H]1CN([C@H](C)CO)C(=O)Cc2cc(NS(=O)(=O)c3cccs3)ccc2O[C@H]1CN(C)S(=O)(=O)c1ccc(F)cc1	n	24.3	n	n	x	n
COCC(=O)N(C)C[C@H]1Oc2cc(-c3ccc(F)cc3)ccc2S(=O)(=O)N([C@H](C)CO)C[C@H]1C	n	n	n	n	x	n
CC(C)N(CCc1ccncc1)C(=S)Nc1cccc(Cl)c1	x	n	n	-17.2	n	n
O=C(C[C@@H]1CC[C@@H](NC(=O)c2ccncc2)[C@@H](CO)O1)NCC1CC1	n	n	n	n	x	n
CO[C@H]1CN(C)C(=O)c2cc(NC(=O)NC(C)C)ccc2OC[C@H](C)N(CCC(F)(F)F)C[C@@H]1C	n	x	x	n	x	x
O=C(C1CCCC1)N1CCCCN2[C@H](CO)[C@@H](c3ccc(C#CC4(O)CCCC4)cc3)[C@H]2C1	n	n	n	x	x	126.2
O=C(CSc1ccncc1)Nc1ccc(S(=O)(=O)Nc2nccs2)cc1	x	n	n	n	n	n
COC(=O)[C@@H](Cc1ccccc1)NC(=O)[C@H]1O[C@@H](n2cnc3c(N)ncnc32)[C@H](O)[C@@H]1O	n	n	n	n	x	n
Cc1ccc(S(=O)(=O)N(C)C[C@@H]2Oc3ccc(NS(=O)(=O)c4c(C)noc4C)cc3C(=O)N([C@@H](C)CO)C[C@H]2C)cc1	n	n	n	n	x	n
CO[C@@H]1CN(C)C(=O)c2ccc(NC(C)=O)cc2OC[C@@H](C)N(C(=O)c2ccccc2)C[C@@H]1C	x	n	n	n	x	n
C[C@@H]1CCCCO[C@H](CN(C)C(=O)Nc2ccc(C(F)(F)F)cc2)[C@@H](C)CN([C@@H](C)CO)C(=O)c2cc(NC(=O)Cc3ccccc3)ccc2O1	n	42	x	n	x	x
COc1ccc2c3c([nH]c2c1)[C@H](CO)N(S(=O)(=O)c1ccc(C)cc1)CC31CN(C(=O)Cc2cccnc2)C1	x	27.5	n	n	x	n
COc1ccc(S(=O)(=O)Nc2ccc3c(c2)C(=O)N([C@H](C)CO)C[C@@H](C)[C@H](CN(C)Cc2ccc4c(c2)OCO4)OCCCC[C@@H](C)O3)cc1	n	n	n	n	x	n
Cc1ccc2c(c1)N(CCCC(=O)NCc1ccc3c(c1)OCO3)C(=O)CO2	n	91.7	n	n	n	n
COc1ccc(Cn2c(-c3ccc(Br)cc3)c[n+]3ccccc23)cc1	n	n	n	-30.4	n	n
COc1ccc(/C=C2\CCCCC2=O)cc1	n	n	n	n	n	n
CC(C)NC(=O)Nc1ccc2c(c1)CC(=O)N([C@@H](C)CO)C[C@@H](C)[C@H](CN(C)Cc1ccc3c(c1)OCO3)O2	n	n	n	n	x	n
Cc1coc2cc3oc(=O)c(CCC(=O)NCCCn4ccnc4)c(C)c3cc12	n	n	n	n	n	n
C[C@@]12C(=O)Nc3cc(Cl)ccc3C(=O)N1[C@H]1c3ccccc3OC[C@@H]1[C@@H]2c1ccccc1	n	x	x	x	n	x
CC(C)[C@H]1CC[C@@H](C)C(C(=O)c2ccccc2)C1=O (some centres not stated)	n	x	57.6	n	n	n
SMILES	Cneo AK release	DENV2 CPE	AF4-AF9 inh	Ecoli rRNA inh	PfHsp90 set2	S100A4 MyoIIA
C[C@@H]1CN([C@@H](C)CO)C(=O)Cc2cc(N(C)C)ccc2O[C@@H]1CN(C)C(=O)Nc1ccccc1	n	n	n	n	x	n
CO[C@@H]1CN(C)C(=O)c2ccc(NC(=O)c3cnccn3)cc2OC[C@H](C)N(CCc2ccccc2)C[C@H]1C	n	n	n	n	x	n
O=C1CCC/C(=N\NC(=O)c2ccc(CSc3cccc4cccnc34)cc2)C1	x	n	n	-20.6	n	n
CC(=O)OC(C=C(C)C)C/C(C)=C/COc1c2ccoc2cc2oc(=O)ccc12 (configuration not stated)	n	n	n	-21.4	n	n
COc1cc(C2NC(=O)NC(C)=C2C(=O)Nc2cccc(C)c2C)cc(OC)c1OC (configuration not stated)	n	x	x	x	n	x
C[C@@H]1CN([C@H](C)CO)C(=O)c2cccc(NC(=O)Nc3ccc(F)cc3)c2O[C@H]1CN(C)Cc1ccc(C(F)(F)F)cc1	n	x	n	n	x	n
N#CC(Sc1ccccn1)c1ccc(Cl)cc1Cl (configuration not stated)	x	n	n	-20.9	n	n
COc1cccc(C2CC(=O)NC(SC)=C2C#N)c1 (configuration not stated)	n	n	25.4	n	n	n
CCS(=O)(=O)N1[C@@H](CO)[C@H](c2ccccc2)C12CN(C(=O)C1CC1)C2	x	n	n	n	x	n
N#Cc1cccc(OCCCN2CCC(C(O)(c3ccccc3)c3ccccc3)CC2)c1	x	n	n	n	x	n
Cc1cccc(S(=O)(=O)N[C@H]2CC[C@@H](CCNC(=O)c3cnccn3)O[C@@H]2CO)c1	n	n	n	n	x	n
COc1cc(CN2CC3(CN(C(=O)Nc4cccc(F)c4)C3)c3c(n(C)c4cc(OC)ccc34)[C@@H]2CO)cc(OC)c1	x	n	n	n	x	n
CCNC(=O)C[C@H]1CC[C@H]2[C@@H](COC[C@@H](O)CN2C(=O)C2CCOCC2)O1	n	n	n	n	x	n
Cc1ccc(S(=O)(=O)N2[C@@H](c3ccc(Cl)cc3)C(C(=O)O)=CC[C@H]2c2cccs2)cc1	n	n	n	-29	x	n
CCCCCCOc1ccc(N2C(=O)CC(N3CCC(C(=O)OCC)CC3)C2=O)cc1 (configuration not stated)	n	x	x	x	106	x
